Experiment [1] concerns HepG2. The following applies: Homo sapiens, at 10 µM.
Experiment [2] addresses Fatty acid synthase (Mus musculus, UniProt P19096). Briefly: Inhibition of mouse FAS preincubated for 30 mins in presence of acetyl coenzyme A and NADPH followed by malonyl coenzyme A addition and measured after 3 mins by spectrophotometric analysis. In a few lines:
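Crude mouse-liver FAS (196.2 U/mg) preincubated with compound, NADPH and acetyl-CoA in K2HPO4 buffer pH 7.0 at 37 °C for 30 min. Malonyl-CoA then added, and NADPH oxidation followed at 340 nm for 3 min at 37 °C. Inhibition computed against a compound-free control. IC50 from at least five concentrations, each in triplicate; mean ± SE of three experiments.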

Experiment [3] addresses Fatty acid synthase (Mus musculus) (UniProt P19096). Briefly: Inhibition of mouse FAS at 80 uM preincubated for 30 mins in presence of acetyl coenzyme A and NADPH followed by malonyl coenzyme A addition and measured after 3 mins by spectrophotometric analysis.

The source made the active and inactive calls. The rule behind the calls is not given here.

Fatty acid synthase, sequence (P19096 whole entry): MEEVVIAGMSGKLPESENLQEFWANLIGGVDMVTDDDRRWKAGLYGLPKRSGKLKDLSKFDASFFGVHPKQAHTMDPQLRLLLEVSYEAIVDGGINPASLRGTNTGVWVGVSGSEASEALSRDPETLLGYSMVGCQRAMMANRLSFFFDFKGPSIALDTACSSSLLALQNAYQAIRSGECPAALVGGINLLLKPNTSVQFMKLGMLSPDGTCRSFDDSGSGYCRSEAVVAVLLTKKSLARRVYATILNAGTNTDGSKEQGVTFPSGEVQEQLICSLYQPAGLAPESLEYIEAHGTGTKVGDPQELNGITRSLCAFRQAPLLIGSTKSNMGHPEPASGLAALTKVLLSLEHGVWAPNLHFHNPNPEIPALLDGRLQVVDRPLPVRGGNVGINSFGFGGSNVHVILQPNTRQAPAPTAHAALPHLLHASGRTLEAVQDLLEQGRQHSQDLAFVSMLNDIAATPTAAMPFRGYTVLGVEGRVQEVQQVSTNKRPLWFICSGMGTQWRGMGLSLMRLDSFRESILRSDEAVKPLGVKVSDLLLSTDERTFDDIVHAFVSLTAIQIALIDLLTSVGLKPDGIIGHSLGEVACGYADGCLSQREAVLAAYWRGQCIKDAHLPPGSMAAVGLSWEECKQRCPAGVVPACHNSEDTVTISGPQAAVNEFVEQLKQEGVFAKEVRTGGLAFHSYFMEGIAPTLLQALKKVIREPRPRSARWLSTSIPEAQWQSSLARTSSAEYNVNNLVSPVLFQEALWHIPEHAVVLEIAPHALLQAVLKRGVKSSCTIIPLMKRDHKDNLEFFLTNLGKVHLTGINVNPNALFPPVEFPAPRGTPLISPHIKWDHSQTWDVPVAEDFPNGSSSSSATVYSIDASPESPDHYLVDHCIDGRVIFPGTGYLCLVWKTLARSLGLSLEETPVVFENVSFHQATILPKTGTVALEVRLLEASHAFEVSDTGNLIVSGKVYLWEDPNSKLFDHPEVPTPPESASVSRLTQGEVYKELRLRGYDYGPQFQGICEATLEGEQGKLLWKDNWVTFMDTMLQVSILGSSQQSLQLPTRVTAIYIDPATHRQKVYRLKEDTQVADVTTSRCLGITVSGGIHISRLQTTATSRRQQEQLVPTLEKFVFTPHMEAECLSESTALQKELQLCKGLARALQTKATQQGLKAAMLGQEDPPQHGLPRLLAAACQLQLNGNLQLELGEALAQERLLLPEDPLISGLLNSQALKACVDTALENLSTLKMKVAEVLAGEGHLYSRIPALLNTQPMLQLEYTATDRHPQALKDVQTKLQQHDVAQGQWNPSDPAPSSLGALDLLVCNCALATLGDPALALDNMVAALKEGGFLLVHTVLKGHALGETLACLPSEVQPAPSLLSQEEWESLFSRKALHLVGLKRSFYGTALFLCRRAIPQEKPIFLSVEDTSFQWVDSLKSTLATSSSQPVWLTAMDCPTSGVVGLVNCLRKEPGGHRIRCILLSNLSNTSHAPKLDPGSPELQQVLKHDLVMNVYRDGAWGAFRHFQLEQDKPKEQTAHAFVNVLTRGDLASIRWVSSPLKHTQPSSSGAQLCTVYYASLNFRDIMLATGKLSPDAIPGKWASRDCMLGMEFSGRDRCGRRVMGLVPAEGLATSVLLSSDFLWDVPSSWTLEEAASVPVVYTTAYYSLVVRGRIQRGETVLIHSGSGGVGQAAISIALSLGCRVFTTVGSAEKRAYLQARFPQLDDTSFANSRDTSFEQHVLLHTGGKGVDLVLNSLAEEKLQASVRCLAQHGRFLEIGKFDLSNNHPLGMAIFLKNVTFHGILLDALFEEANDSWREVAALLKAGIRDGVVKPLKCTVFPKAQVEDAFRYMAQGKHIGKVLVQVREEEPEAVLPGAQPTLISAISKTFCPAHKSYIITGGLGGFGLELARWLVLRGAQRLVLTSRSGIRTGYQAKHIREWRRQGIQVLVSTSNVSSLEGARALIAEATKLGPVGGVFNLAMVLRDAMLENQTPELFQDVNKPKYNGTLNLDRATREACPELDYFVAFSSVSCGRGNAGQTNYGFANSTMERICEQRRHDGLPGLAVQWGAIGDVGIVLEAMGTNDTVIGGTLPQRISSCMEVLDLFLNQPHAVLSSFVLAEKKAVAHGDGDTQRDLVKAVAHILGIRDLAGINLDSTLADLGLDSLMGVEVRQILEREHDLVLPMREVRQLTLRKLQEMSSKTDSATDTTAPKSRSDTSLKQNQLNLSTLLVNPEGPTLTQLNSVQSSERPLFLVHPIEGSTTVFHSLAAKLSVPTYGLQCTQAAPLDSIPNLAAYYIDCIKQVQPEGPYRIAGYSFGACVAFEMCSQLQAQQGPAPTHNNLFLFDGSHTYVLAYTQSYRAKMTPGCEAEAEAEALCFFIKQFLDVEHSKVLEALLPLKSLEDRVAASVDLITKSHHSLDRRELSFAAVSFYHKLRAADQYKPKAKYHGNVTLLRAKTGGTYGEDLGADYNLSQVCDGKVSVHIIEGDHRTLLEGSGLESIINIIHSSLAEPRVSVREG
Fatty acid synthase (Mus musculus), sequence (P19096 whole entry): as above

Consider `COc1ccc(C(=O)O[C@H]2C(=O)OCC2(C)C)cc1`, for which, in experiment [1], the inhibition entry was “Active”. In addition, in experiment [2], the IC50 was 13.7 µM. On the same counts, the results for `C=C1C(=O)OC(CCCCCCCC)C1C(=O)O` (configuration not stated) are “Active” and 13.9 µM. The matching figures for `CCCCCCCCCCCCCCCC(=O)O[C@H]1C(=O)OCC1(C)C`: “Active” and 19.6 µM. For the compound `CC(=O)O[C@H]1C(=O)OCC1(C)C`, in experiment [2], the IC50 was 33.2 µM. Consider `CCCC(=O)O[C@H]1C(=O)OCC1(C)C`, for which the IC50 in experiment [2] amounted to 28.2 µM. In the case of `CC1(C)COC(=O)[C@@H]1OC(=O)c1ccc(F)cc1`, in experiment [3], the inhibition result was “inactive”. Still for that read-out and setting: the entry for `CCOc1ccc(C(=O)O[C@H]2C(=O)OCC2(C)C)cc1` is “inactive”.

For the compound `CC1(C)COC(=O)[C@@H]1OC(=O)c1ccccc1`, in experiment [1], the inhibition result is “inactive”. In experiment [2], the IC50 is 23 µM.

Regarding `CC1(C)COC(=O)[C@@H]1OC(=O)c1ccc(I)cc1`, the inhibition result in experiment [3] was “inactive”.

For the compound `CCCCCCCC(=O)O[C@H]1C(=O)OCC1(C)C`, the inhibition entry in experiment [1] is “Active”. Also, in experiment [2], the IC50 amounted to 20.8 µM. As for `CC(=O)Oc1cc(C(=O)O[C@H]2C(=O)OCC2(C)C)cc(OC(C)=O)c1OC(C)=O`, in experiment [1], the inhibition entry is “Active”. For the same compound, the IC50 in experiment [2] came to 13.9 µM. `CC1(C)COC(=O)[C@@H]1OC(=O)c1ccc(Br)cc1`: in experiment [3], the inhibition result was “inactive”. For `Cc1ccc(C(=O)O[C@H]2C(=O)OCC2(C)C)cc1`, the inhibition result in experiment [1] was “inactive”. In experiment [2], the concentration for half-maximal inhibition (IC50) amounted to 17.2 µM. As to `CCCCc1ccc(C(=O)O[C@H]2C(=O)OCC2(C)C)cc1`, the IC50 in experiment [2] was 27.7 µM. With `CC1(C)COC(=O)[C@@H]1OC(=O)c1ccc(C#N)cc1`, in experiment [1], the inhibition result is “Active”. In addition, the IC50 in experiment [2] was determined as 21.5 µM. On to `CC1(C)COC(=O)[C@@H]1O`, for which the inhibition entry in experiment [3] is “inactive”. For `CCCCCC(=O)O[C@H]1C(=O)OCC1(C)C`, the inhibition entry in experiment [1] was “Active”. For the same compound, the half-inhibitory concentration (IC50) in experiment [2] came to 23.3 µM.

With `CC1(C)COC(=O)[C@@H]1OC(=O)c1ccc(Cl)cc1`, the inhibition result in experiment [1] was “Active”. The concentration for half-maximal inhibition (IC50) in experiment [2] was 19.2 µM. As for `CCCCCCCCCCCCCCCCCC(=O)O[C@H]1C(=O)OCC1(C)C`, in experiment [3], the inhibition result is “inactive”. As to `CC(C)Cc1ccc(C(C)C(=O)O[C@H]2C(=O)OCC2(C)C)cc1` (some centres not stated), the IC50 in experiment [2] worked out at 28.2 µM. Consider `CCCCCCCCCCCC(=O)O[C@H]1C(=O)OCC1(C)C`, for which the inhibition result in experiment [1] is “Active”. For the same compound, the IC50 in experiment [2] came out at 15.2 µM.

By IC50 is commonly meant the midpoint of a concentration-inhibition curve.

(Values after ChEMBL document CHEMBL4396964, “Synthesis, biological activities, and docking studies of d-pantolactone derivatives as novel FAS inhibitors” (Bioorg Med Chem, 2019).)
